The structures appear in SMILES notation. Activity calls are given as the source filed them. The rule behind the calls is not given here.

The test system of one data set is HT-22. Nature of the data set: Neuroprotective against amyloid beta (42 residues)-induced cell death in mouse HT22 cells transfected with pEGFP-C1/Abeta42 assessed as increase in fluorescence intensity at 40 uM measured after 24 hrs by fluorescence microscopic analysis. The data set is classed as functional, cell-based.
Conditions: not given
In short, it runs like this: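 HT22 cells grown on glass coverslips, transfected with Aβ42 plasmid for 10 h. Medium then replaced with fresh medium containing 2% FBS, with or without compounds at 40 μM, for 24 h. Cells washed once with PBS. Fluorescence and bright-field images were captured by fluorescence microscopy to view GFP condensation.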
As for `CC1=CC[C@H](O)[C@@]2(C)[C@@H](O)C[C@@H](C(C)C)[C@@H](O[C@@H]3O[C@H](CO)[C@@H](O)[C@H](O)[C@H]3O)[C@H]12`, the result was Active.
Regarding `CC1=CC[C@H](O[C@@H]2OC[C@@H](O)[C@H](O)[C@H]2O)[C@@]2(C)[C@@H](O)C[C@@H](C(C)C)[C@@H](O[C@@H]3O[C@H](CO)[C@@H](O)[C@H](O)[C@H]3O)[C@H]12`, the result was Active.

The subject of another data set is HT-22. Nature of the data set: Cytotoxicity against mouse HT22 cells assessed as reduction in cell viability at 40 uM measured after 24 hrs by MTT assay. The data set is classed as cell-based. The note with it: ht-22, 24 h. In short, it runs like this: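 Untransfected HT22 mouse hippocampal cells grown in DMEM with 10% FBS and penicillin/streptomycin, seeded at 4000 cells/well, then incubated 24 h. Compounds in DMSO, diluted in serum-free medium (final DMSO 0.1 to 0.2% v/v), applied for 24 h. MTT (2 mg/mL) added for 4 h in the dark, formazan dissolved in DMSO, absorbance read at 550 nm.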
Regarding `C=C1C(=O)O[C@@H]2[C@H]3C(C)=CC[C@H]3[C@](C)(O)C[C@H](O)[C@@H]12` [CUMAMBRIN B], the Activity result is reported as “Toxic”.
As for `C=C1C(=O)O[C@@H]2C[C@@H](C)[C@@H]3C[C@@H](OC(C)=O)[C@H](OC(C)=O)[C@@]3(C)C[C@H]12`, the Activity entry was “Toxic”.

For another data set, the system named is HT-22. Description: Neuroprotective against amyloid beta (42 residues)-induced cell death in mouse HT22 cells transfected with pEGFP-C1/Abeta42 assessed as decrease in fluorescence intensity at 40 uM measured after 24 hrs by flow cytometry.
Conditions: not given
On to `CC1=CC[C@H](O)[C@@]2(C)[C@@H](O)C[C@@H](C(C)C)[C@@H](O[C@@H]3O[C@H](CO)[C@@H](O)[C@H](O)[C@H]3O)[C@H]12`, for which the result was Active.
For `CC1=CC[C@H](O[C@@H]2OC[C@@H](O)[C@H](O)[C@H]2O)[C@@]2(C)[C@@H](O)C[C@@H](C(C)C)[C@@H](O[C@@H]3O[C@H](CO)[C@@H](O)[C@H](O)[C@H]3O)[C@H]12`, the result was Active.

The subject of the next data set is HT-22. Nature of the data set: Neuroprotective against amyloid beta (42 residues)-induced cell death in mouse HT22 cells transfected with pEGFP-C1/Abeta42 assessed as increase in cell viability up to 80 uM measured after 24 hrs by MTT assay. The data set is classed as functional, cell-based.
Conditions: not given
Turning to `C=C1CC[C@@H]2[C@](C)(CO)[C@H](O)CC[C@@]2(C)[C@@H]1C/C=C1/C(=O)OC[C@H]1O`, the outcome was Active.

Another data set deals with HT-22. Description: Neuroprotective against amyloid beta (42 residues)-induced cell death in mouse HT22 cells transfected with pEGFP-C1/Abeta42 assessed as increase in cell viability measured after 24 hrs by MTT assay. It counts as functional, cell-based.
Conditions: not given
In short, it runs like this: (§1)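 HT22 cells seeded at 4000 cells/well for 2–3 h at 37 °C, 5% CO2, then transfected with 0.2 μg pEGFP-C1/Aβ42 plasmid by Lipofectamine 2000. After 10 h, compounds were added in medium, mostly at 40 μM, some at 5 μM or at 10, 20 and 40 μM. Incubation continued 24 h, then MTT (2 mg/mL) viability read-out. Mean ± SD, n = 3, versus untreated Aβ42-transfected cells.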
For `CC1=CC[C@H](O)[C@@]2(C)[C@@H](O)C[C@@H](C(C)C)[C@@H](O[C@@H]3O[C@H](CO)[C@@H](O)[C@H](O)[C@H]3O)[C@H]12`, the Activity result is “Dose-dependent effect”.
Take `CC1=CC[C@H](O[C@@H]2OC[C@@H](O)[C@H](O)[C@H]2O)[C@@]2(C)[C@@H](O)C[C@@H](C(C)C)[C@@H](O[C@@H]3O[C@H](CO)[C@@H](O)[C@H](O)[C@H]3O)[C@H]12`: the Activity result was “Dose-dependent effect”.

In another data set the test system is HT-22. Nature of the data set: Neuroprotective against amyloid beta (42 residues)-induced cell death in mouse HT22 cells transfected with pEGFP-C1/Abeta42 assessed as increase in cell viability at 40 uM measured after 24 hrs by MTT assay. It counts as functional, cell-based.
Conditions: not given
An outline of the steps:
as §1
Regarding `CC(=O)O[C@@H]1C[C@H]2[C@H](C)[C@H]3OC(=O)[C@@H](C)[C@H]3CC[C@]2(C)[C@H]1OC(C)=O`, the outcome was Active.
For `CC1=CC[C@H](O)[C@@]2(C)[C@@H](O)C[C@@H](C(C)C)[C@@H](O[C@@H]3O[C@H](CO)[C@@H](O)[C@H](O)[C@H]3O)[C@H]12`, the outcome was Active.
On to `C=C1CC[C@@H](O[C@@H]2O[C@H](CO)[C@@H](O)[C@H](O)[C@H]2O)[C@]2(C)CC[C@@H](C(C)C)[C@H](O)[C@@H]12`, for which the outcome was Active.
Turning to `CC(=O)OC[C@H]1O[C@@H](O[C@@H]2[C@H](C(C)C)C[C@H](OC(=O)C[C@](C)(O)CC(=O)O)[C@]3(C)[C@@H](O)CC=C(C)[C@@H]23)[C@H](O)[C@@H](O)[C@@H]1O`, the outcome was Active.
As for `CC1=CC[C@H](O)[C@@]2(C)[C@@H](OC(=O)C[C@](C)(O)CC(=O)O)C[C@@H](C(C)C)[C@@H](O[C@@H]3O[C@H](CO)[C@@H](O)[C@H](O)[C@H]3O)[C@H]12`, the outcome was Active.
For `O=C(/C=C/c1ccc(O)cc1)NCCCCN(CCCNC(=O)/C=C/c1ccc(O)cc1)C(=O)/C=C/c1ccc(O)cc1`, the outcome was Active.
The same measure, in the same setting: to `CC1=CC[C@H](O[C@@H]2OC[C@@H](O)[C@H](O)[C@H]2O)[C@@]2(C)[C@@H](O)C[C@@H](C(C)C)[C@@H](O[C@@H]3O[C@H](CO)[C@@H](O)[C@H](O)[C@H]3O)[C@H]12` belongs “Active”; to `C=C(C(=O)O)[C@H]1C[C@]2(C)C(=O)CC[C@]23O[C@H]1C[C@@H]3C`, “Active”; to `CC1=CC[C@H](OC(=O)C[C@](C)(O)CC(=O)O)[C@@]2(C)[C@@H](O)C[C@@H](C(C)C)[C@@H](O[C@@H]3O[C@H](CO)[C@@H](O)[C@H](O)[C@H]3O)[C@H]12`, “Active”.

Source of the values: ChEMBL document CHEMBL4316644, “Eudesmane Glycosides from Ambrosia artemisiifolia (Common Ragweed) as Potential Neuroprotective Agents” (J Nat Prod, 2019).
